Data on four compounds can be found in ChEMBL document CHEMBL1123424, “Conformationally defined adrenergic agents. 2. Catechol imidazoline derivatives: biological effects at alpha 1 and alpha 2 adrenergic receptors” (J Med Chem, 1986).

One may read the Emax as the size of the effect at its maximum, as opposed to the concentration needed. One may read the IC50 as the concentration that inhibits the measured activity by half. The term Ki denotes the equilibrium dissociation constant of an inhibitor or competing ligand from its target. A low value points to tighter binding.

For one assay, the species on record is Oryctolagus cuniculus. Nature of the assay: The compound was evaluated for the alpha-1-adrenergic activity in isolated rabbit aortic tissue as E max. The settings on record: Aorta. The class given is functional. Put shortly: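 Rabbit aorta helical strip in Krebs buffer, pH 7.4, 37 °C, 2 g initial tension, isometric contraction. […] Washout every 10-15 min for 60-90 min, then cumulative test-compound curve in the same tissue. Index = ED50 NE/ED50 CPD, calculated per experiment, then averaged.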

In assay [1] the target is T1, Adrenergic receptor alpha-2 (Rattus norvegicus, UniProt P22086+P19328+P22909).
T1 sequence (P22086 whole entry): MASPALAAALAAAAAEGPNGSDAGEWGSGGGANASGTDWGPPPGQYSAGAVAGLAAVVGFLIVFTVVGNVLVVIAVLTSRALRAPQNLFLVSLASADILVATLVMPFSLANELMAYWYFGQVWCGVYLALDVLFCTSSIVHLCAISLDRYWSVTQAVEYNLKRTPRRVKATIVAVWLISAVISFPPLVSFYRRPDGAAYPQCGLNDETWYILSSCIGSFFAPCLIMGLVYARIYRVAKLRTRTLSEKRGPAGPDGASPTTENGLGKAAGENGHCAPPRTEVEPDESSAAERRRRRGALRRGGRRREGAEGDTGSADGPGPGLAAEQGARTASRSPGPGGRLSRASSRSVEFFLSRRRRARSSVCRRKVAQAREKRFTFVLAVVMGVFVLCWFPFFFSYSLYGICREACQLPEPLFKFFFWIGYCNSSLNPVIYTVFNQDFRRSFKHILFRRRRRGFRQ
T1 sequence (P19328 whole entry): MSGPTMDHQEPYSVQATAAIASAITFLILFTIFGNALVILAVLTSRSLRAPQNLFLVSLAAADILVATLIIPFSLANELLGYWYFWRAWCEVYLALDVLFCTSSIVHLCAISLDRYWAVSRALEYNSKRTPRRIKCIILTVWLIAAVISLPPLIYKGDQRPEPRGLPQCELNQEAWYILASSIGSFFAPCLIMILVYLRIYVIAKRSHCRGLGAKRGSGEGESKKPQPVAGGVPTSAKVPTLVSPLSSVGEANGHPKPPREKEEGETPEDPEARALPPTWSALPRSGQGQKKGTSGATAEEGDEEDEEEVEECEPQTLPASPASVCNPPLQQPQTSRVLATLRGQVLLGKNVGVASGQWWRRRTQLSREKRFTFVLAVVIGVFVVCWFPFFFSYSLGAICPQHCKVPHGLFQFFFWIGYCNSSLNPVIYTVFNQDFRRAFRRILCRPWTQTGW
T1 sequence (P22909 whole entry): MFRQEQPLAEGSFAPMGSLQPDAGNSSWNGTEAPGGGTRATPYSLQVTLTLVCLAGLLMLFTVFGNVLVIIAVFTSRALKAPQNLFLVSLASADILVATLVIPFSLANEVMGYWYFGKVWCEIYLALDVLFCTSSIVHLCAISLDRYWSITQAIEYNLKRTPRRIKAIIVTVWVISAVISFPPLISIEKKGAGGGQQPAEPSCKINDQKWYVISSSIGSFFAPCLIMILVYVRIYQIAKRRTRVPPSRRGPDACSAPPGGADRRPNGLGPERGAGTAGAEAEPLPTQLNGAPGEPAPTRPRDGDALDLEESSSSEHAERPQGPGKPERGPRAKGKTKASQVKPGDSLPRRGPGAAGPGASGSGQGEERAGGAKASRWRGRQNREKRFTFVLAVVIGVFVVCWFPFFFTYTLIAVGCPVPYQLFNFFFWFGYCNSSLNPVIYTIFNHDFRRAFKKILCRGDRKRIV
Nature of the assay: The compound was evaluated for the inhibition of [3H]rauwolscine binding to alpha-2-adrenergic receptor from rat cortex. In short, it runs like this: (§1)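 Washed membranes of pooled male Sprague-Dawley rat cerebral cortex in 50 mM Tris-HCl pH 7.7, 50-150 μg/mL protein. [3H]rauwolscine incubated 2 h at 4 °C, then filtration. Nonspecific binding with phentolamine 10⁻⁵ M. At least four test concentrations between 10⁻¹⁰ and 10⁻³ M, in duplicate. IC50 from logit-log plot, Ki by Cheng-Prusoff.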

Assay [2] deals with Adrenergic receptor alpha-2 (Homo sapiens) (UniProt P08913+P18825+P18089). Nature of the assay: Index is the ratio between ED50 value of Norepinephrine to test compound at alpha-2 adrenergic receptor. Put shortly:
(§2)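 Dog saphenous vein strips, gassed 95% O2/5% CO2, 37 °C, pH 7.45, 2 g preload, isometric contraction. After 15-20 min equilibration, maximal NE contraction (1 × 10⁻⁴ M) and 60 min wash. Phenoxybenzamine 1 × 10⁻⁷ M for 30 min, 60 min washout. Control cumulative NE curve, washout 45-60 min, then cumulative test-agonist curve. Index = ED50 NE/ED50 CPD per experiment, averaged.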

Assay [3] concerns the target T2, Adrenergic receptor alpha-1 (Rattus norvegicus, UniProt P15823+P23944+P43140).
T2 sequence (P15823 whole entry): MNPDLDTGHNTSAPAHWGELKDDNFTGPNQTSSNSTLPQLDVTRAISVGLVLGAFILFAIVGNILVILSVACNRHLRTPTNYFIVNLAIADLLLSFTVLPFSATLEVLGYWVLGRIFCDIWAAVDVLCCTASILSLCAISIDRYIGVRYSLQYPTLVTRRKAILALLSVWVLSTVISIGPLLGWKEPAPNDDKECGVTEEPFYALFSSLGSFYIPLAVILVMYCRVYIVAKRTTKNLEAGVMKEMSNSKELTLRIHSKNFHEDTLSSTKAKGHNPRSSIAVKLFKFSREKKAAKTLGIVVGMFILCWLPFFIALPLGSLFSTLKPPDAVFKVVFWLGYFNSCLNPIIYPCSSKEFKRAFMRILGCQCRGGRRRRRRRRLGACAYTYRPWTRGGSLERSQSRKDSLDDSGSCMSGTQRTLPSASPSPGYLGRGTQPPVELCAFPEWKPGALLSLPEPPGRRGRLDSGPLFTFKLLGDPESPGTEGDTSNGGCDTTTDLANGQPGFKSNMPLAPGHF
T2 sequence (P23944 whole entry): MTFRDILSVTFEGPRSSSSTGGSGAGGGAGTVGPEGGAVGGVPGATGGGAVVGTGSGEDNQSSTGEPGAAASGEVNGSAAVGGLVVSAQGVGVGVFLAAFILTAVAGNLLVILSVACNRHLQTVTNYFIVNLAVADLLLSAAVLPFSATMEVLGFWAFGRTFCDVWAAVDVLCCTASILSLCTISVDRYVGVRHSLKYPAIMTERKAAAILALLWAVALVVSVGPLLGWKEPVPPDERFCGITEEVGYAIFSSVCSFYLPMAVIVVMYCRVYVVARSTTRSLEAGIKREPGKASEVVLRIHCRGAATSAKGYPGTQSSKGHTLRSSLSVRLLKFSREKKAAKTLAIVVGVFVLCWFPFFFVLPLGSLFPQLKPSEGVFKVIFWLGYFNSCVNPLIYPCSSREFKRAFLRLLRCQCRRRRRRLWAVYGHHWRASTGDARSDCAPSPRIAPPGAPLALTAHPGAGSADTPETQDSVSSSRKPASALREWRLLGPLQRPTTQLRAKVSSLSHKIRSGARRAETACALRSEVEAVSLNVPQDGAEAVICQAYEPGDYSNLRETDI
T2 sequence (P43140 whole entry): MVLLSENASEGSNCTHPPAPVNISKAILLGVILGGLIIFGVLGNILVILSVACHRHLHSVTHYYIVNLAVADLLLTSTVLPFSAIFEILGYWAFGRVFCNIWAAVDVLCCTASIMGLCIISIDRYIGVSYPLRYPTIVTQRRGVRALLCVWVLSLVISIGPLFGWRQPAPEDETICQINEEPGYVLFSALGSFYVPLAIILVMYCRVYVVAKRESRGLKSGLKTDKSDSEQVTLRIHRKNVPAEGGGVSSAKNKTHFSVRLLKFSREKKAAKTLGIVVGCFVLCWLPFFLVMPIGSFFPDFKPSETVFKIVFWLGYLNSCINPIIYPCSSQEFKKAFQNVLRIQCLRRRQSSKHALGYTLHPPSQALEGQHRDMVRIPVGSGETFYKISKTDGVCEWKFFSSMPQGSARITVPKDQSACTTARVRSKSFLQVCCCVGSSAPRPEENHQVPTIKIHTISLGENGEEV
Nature of the assay: The compound was evaluated for the inhibition of [3H]prazosin binding to alpha-1 adrenergic receptor from rat liver. Put shortly:
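Washed rat liver membranes (male Sprague-Dawley) in 50 mM Tris-HCl pH 7.7, 50-150 μg/mL protein. [3H]prazosin incubated 50 min at 25 °C, then filtration. Nonspecific binding with phentolamine 10⁻⁵ M. At least four test concentrations between 10⁻¹⁰ and 10⁻³ M, in duplicate. IC50 from logit-log plot, Ki by Cheng-Prusoff.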

For assay [4], the target named is T1, Adrenergic receptor alpha-2. Nature of the assay: The compound was evaluated for the binding affinity towards alpha-2 adrenergic receptor from rat cortex. Put shortly: as §1
The species named for assay [5] is Canis familiaris. Nature of the assay: The compound was evaluated for the alpha-2-adrenergic activity in PBZ-pretreated dog saphenous vein as E max. The class given is functional. The conditions noted are these: Canis lupus familiaris. Put shortly: as §2
For assay [6], the target named is Adrenergic receptor alpha-1 (Homo sapiens) (UniProt P35348+P25100+P35368). Nature of the assay: Index is the ratio between ED50 value of Norepinephrine to test compound at alpha-1 adrenergic receptor.
The species entered for assay [7] is Canis familiaris. The assay can be described thus: The compound was evaluated for the alpha-2-adrenergic activity in PBZ-pretreated dog saphenous vein as EED50 CPD. The class given is functional, Canis lupus familiaris. Put shortly: as §2

As for `Br.Oc1ccc2c(c1O)CC2C1=NCCN1` (stereo not given), the figures for the Emax in the assay filed under Oryctolagus cuniculus and in the assay filed under Canis familiaris [5] were 98% and 67%, respectively. Moreover, the results for the IC50 in assay [1] and in assay [3] were 49 nM and 4400 nM, respectively. For the same compound, the Ratio in assay [2] came out at 1.8; in assay [6] it was 0.4. In addition, the Ki stood at 1100 nM in assay [3] and 46 nM in assay [4].
Regarding `Br.Oc1ccc2c(c1O)CCC2C1=NCCN1` (stereo not given), the Emax in the assay filed under Oryctolagus cuniculus is 124%; in the assay listed under Canis familiaris [5], 102%. Moreover, the IC50 is 3.3 nM in assay [1] and 1570 nM in assay [3]. Further, the Ratio in assay [2] is 22; in assay [6], 12. Further, the results for the Ki in assay [3] and in assay [4] were 350 nM and 3.1 nM, respectively.
For the compound `Br.Oc1ccc2c(c1O)CCCC2C1=NCCN1` (stereo not given), the Emax in the assay filed under Oryctolagus cuniculus is 114%; in the assay listed under Canis familiaris [5], 102%. Moreover, the IC50 in assay [1] was determined as 7 nM; in assay [3] it was 2500 nM. Moreover, the figures for the Ratio in assay [2] and in assay [6] were 188 and 13, respectively. Also, the Ki stood at 400 nM in assay [3] and 6.5 nM in assay [4].
In the case of `Br.Oc1ccc2c(c1O)CCCCC2C1=NCCN1` (stereo not given), the ED50 in the assay listed under Canis familiaris [7] was 350. Besides, the IC50 in assay [1] is 4200 nM; in assay [3], 56000 nM. In addition, in assay [2], the Ratio worked out at 0.03. The Ki in assay [3] was found to be 13000 nM; in assay [4], 4000 nM.
